The target in data set [1] is Serine/threonine-protein kinase PAK 2 (Homo sapiens) (UniProt Q13177). Briefly: Binding affinity to wild-type human partial length PAK2 (P151 to R525 residues) expressed in bacterial expression system assessed as remaining unbound target protein level at 1000 nM by Kinomescan method relative to control.
Data set [2] has as its system Mast/stem cell growth factor receptor Kit (Homo sapiens), P10721 [A829P]. Briefly: Binding affinity to human partial length KIT A829P mutant (I571 to D952 residues) expressed in mammalian expression system assessed as remaining unbound target protein level at 1000 nM by Kinomescan method relative to control. Summed up:
(§1)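 KINOMEscan competition-binding profiling across the panel of 468 kinases and mutants, with inhibitor tested at 1 μM. Binding is expressed as percent of control, with DMSO as the reference control.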

The species entered for another data set is Homo sapiens. Put plainly: Selectivity ratio of IC50 for recombinant full length His-tagged human CDK1/CyclinB to IC50 for recombinant full length His-tagged human CDK9/CyclinT1.
Data set [3] concerns the target 1-phosphatidylinositol 3-phosphate 5-kinase (Homo sapiens) (UniProt Q9Y2I7). Briefly: Binding affinity to wild-type human partial length PIKFYVE (F1512 to C2098 residues) expressed in mammalian expression system assessed as remaining unbound target protein level at 1000 nM by Kinomescan method relative to control.
Data set [4] is described as follows: Cmax in beagle dog at 2 mg/kg, iv by LC-MS/MS analysis. Format: ADME, organism-based, Canis lupus familiaris. More on the design: dose 2 mg/kg, route intravenous. Particulars: in vivo.
In data set [5] the test system is Tyrosine-protein kinase ABL1 (Homo sapiens), P00519 [F317L]. Put plainly: Binding affinity to human phosphorylated ABL1 F317L mutant (S229 to K512 residues) expressed in mammalian expression system assessed as remaining unbound target protein level at 1000 nM by Kinomescan method relative to control. Summed up:
(§2)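 Single-point competition binding screen across a panel of 468 kinases and mutants, with the inhibitor at 1 μM. Binding is read out as percent of a DMSO control, and targets below 1 percent control were classed as strong binders.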

Data set [6] concerns the target Serine/threonine-protein kinase TAO3 (Homo sapiens) (UniProt Q9H2K8). Put plainly: Binding affinity to wild-type human partial length TAOK3 (M1 to T316 residues) expressed in mammalian expression system assessed as remaining unbound target protein level at 1000 nM by Kinomescan method relative to control.
The target in data set [7] is Cyclin-dependent kinase 7 (Homo sapiens) (UniProt P50613). Briefly: Binding affinity to wild-type human full length CDK7 (M1 to L344 residues) expressed in mammalian expression system assessed as remaining unbound target protein level at 1000 nM by Kinomescan method relative to control. Summed up: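 KINOMEscan competitive binding profile at 1 μM inhibitor. Remaining target binding reported as percent of DMSO control.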
Sequence of Cyclin-dependent kinase 7 (Homo sapiens) (P50613 whole entry, the tested form may be a part): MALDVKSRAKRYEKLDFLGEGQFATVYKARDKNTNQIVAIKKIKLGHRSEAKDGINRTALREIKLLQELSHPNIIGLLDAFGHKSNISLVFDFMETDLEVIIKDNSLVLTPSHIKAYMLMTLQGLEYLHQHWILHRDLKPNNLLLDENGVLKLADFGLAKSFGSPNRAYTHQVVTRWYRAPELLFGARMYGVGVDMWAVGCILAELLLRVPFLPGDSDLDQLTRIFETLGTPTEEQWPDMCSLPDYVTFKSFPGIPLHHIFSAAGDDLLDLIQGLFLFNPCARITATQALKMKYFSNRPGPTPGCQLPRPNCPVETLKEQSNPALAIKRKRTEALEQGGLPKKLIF

Data set [8] addresses Mitogen-activated protein kinase 11 (Homo sapiens) (UniProt Q15759). Briefly: Binding affinity to wild-type human full length p38-beta (M1 to Q364 residues) expressed in bacterial expression system assessed as remaining unbound target protein level at 1000 nM by Kinomescan method relative to control. Summed up: (§3)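 Profiled in a KINOMEscan binding panel with the inhibitor at a single concentration of 1 μM. Binding to each kinase was read out as percent of control, relative to a DMSO control. Strong binders were defined as those with a percent control value below 1.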

Data set [9] concerns the target Tyrosine-protein kinase HCK (Homo sapiens) (UniProt P08631). Put plainly: Binding affinity to wild-type human full length HCK (M22 to P526 residues) expressed in bacterial expression system assessed as remaining unbound target protein level at 1000 nM by Kinomescan method relative to control. Summed up: as §2
Data set [10] deals with Serine/threonine-protein kinase WNK1 (Homo sapiens) (UniProt Q9H4A3). Briefly: Binding affinity to wild-type human partial length WNK1 (Q194 to A490 residues) expressed in mammalian expression system assessed as remaining unbound target protein level at 1000 nM by Kinomescan method relative to control.
The target of data set [11] is Atypical kinase COQ8A, mitochondrial (Homo sapiens) (UniProt Q8NI60). Put plainly: Binding affinity to wild-type human […] length ADCK3 (M280 to Q647 residues) expressed in bacterial expression system assessed as remaining unbound target protein level at 1000 nM by Kinomescan method relative to control. Put shortly:
as §2

The target in data set [12] is Mitogen-activated protein kinase kinase kinase 14 (Homo sapiens) (UniProt Q99558). Put plainly: Binding affinity to wild-type human partial length NIK (L318 to P947 residues) expressed in mammalian expression system assessed as remaining unbound target protein level at 1000 nM by Kinomescan method relative to control.
In the next data set the target is CDK9/cyclin T1 (Homo sapiens, UniProt P50750). Briefly: Inhibition of recombinant full length His-tagged human CDK9/CyclinT1 expressed in baculovirus expression system.
The target in data set [13] is Tyrosine-protein kinase receptor TYRO3 (Homo sapiens) (UniProt Q06418). Briefly: Binding affinity to wild-type human partial length TYRO3 (S497 to T814 residues) expressed in bacterial expression system assessed as remaining unbound target protein level at 1000 nM by Kinomescan method relative to control.
Sequence of Tyrosine-protein kinase receptor TYRO3 (Homo sapiens) (Q06418 whole entry, the tested form may be a part): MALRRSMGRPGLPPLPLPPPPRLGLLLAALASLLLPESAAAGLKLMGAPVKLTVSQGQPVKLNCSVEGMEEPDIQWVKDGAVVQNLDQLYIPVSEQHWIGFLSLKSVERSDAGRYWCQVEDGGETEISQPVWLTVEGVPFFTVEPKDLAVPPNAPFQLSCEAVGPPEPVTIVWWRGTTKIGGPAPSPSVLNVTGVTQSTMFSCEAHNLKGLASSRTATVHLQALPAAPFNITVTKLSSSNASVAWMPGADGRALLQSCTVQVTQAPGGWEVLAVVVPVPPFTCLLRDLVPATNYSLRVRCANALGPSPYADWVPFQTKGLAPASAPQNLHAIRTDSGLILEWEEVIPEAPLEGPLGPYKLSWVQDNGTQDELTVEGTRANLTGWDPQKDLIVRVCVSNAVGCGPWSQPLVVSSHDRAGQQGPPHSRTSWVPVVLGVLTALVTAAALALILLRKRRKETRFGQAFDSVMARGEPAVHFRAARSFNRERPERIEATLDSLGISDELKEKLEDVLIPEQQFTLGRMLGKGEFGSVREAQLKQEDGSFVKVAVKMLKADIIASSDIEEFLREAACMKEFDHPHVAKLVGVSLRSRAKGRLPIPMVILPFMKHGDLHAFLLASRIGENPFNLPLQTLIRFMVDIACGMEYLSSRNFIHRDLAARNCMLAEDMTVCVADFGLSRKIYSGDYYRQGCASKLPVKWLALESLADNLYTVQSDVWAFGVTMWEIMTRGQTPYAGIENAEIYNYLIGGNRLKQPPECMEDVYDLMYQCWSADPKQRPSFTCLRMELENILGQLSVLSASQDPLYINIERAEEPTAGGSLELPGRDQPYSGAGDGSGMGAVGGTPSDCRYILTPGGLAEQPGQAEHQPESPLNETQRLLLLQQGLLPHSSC
For data set [14], the target named is Insulin receptor (Homo sapiens) (UniProt P06213). Put plainly: Binding affinity to wild-type human partial length INSR (P997 to E1318 residues) expressed in mammalian expression system assessed as remaining unbound target protein level at 1000 nM by Kinomescan method relative to control. Put shortly: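 KINOMEscan binding panel of 468 kinases/mutants. Inhibitor was tested at a single concentration of 1 μM. Binding is reported as percent of control, defined relative to a DMSO control.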

The test system of data set [15] is Mast/stem cell growth factor receptor Kit (Homo sapiens), P10721 [L576P]. Put plainly: Binding affinity to human partial length KIT L576P mutant (Y545 to D952 residues) expressed in bacterial expression system assessed as remaining unbound target protein level at 1000 nM by Kinomescan method relative to control. Summed up: as §1
Sequence of Mast/stem cell growth factor receptor Kit (Homo sapiens), P10721 [L576P] (P10721 whole entry L576P, the tested form may be a part): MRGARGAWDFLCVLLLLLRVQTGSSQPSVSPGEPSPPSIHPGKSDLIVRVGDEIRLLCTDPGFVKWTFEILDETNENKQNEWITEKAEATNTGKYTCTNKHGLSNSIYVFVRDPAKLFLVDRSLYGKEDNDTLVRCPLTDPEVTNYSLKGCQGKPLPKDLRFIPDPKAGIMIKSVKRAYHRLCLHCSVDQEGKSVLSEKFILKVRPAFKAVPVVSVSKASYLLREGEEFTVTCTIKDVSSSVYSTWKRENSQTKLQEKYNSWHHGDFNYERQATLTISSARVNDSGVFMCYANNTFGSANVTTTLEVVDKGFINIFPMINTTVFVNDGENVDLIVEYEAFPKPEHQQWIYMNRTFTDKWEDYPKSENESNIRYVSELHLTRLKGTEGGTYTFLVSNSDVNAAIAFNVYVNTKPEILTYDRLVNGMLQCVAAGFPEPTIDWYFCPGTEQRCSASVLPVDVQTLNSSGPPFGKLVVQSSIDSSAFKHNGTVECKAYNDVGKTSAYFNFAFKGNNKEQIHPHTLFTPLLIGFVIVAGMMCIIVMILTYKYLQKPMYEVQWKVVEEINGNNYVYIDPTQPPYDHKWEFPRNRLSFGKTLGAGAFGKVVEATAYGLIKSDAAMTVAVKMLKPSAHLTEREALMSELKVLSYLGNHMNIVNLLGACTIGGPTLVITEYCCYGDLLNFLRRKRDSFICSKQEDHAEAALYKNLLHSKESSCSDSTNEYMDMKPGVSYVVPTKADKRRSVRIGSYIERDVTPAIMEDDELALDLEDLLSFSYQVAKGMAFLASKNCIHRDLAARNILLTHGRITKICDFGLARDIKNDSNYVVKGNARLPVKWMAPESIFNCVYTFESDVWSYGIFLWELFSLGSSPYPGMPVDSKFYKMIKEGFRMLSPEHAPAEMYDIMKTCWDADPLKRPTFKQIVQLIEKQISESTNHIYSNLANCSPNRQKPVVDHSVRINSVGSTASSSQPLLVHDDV
Data set [16] addresses Citron Rho-interacting kinase (Homo sapiens) (UniProt O14578). Briefly: Binding affinity to wild-type human partial length CIT (M68 to E432 residues) expressed in bacterial expression system assessed as remaining unbound target protein level at 1000 nM by Kinomescan method relative to control. Put shortly:
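KINOMEscan competition binding profile across a panel of 468 kinases and mutants, with the inhibitor tested at a single concentration of 1 μM. Binding is reported as percent of control, meaning signal relative to a DMSO control.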

Data set [17] addresses Serine/threonine-protein kinase B-raf (Homo sapiens) (UniProt P15056). Briefly: Binding affinity to wild-type human partial length BRAF (S429 to E741 residues) expressed in mammalian expression system assessed as remaining unbound target protein level at 1000 nM by Kinomescan method relative to control. Put shortly:
as §3

Data set [18] addresses Ribosomal protein S6 kinase beta-1 (Homo sapiens) (UniProt P23443). Briefly: Binding affinity to wild-type human partial length S6K1 (M1 to S421 residues) expressed in mammalian expression system assessed as remaining unbound target protein level at 1000 nM by Kinomescan method relative to control.
For data set [19], the system named is Tyrosine-protein kinase ABL1 (Homo sapiens), P00519 [T315I]. Briefly: Binding affinity to human phosphorylated ABL1 T315I mutant (S229 to K512 residues) expressed in mammalian expression system assessed as remaining unbound target protein level at 1000 nM by Kinomescan method relative to control. Put shortly: as §2

Some results are limits rather than exact numbers.

Sequence of 1-phosphatidylinositol 3-phosphate 5-kinase (Homo sapiens) (Q9Y2I7 whole entry, the tested form may be a part): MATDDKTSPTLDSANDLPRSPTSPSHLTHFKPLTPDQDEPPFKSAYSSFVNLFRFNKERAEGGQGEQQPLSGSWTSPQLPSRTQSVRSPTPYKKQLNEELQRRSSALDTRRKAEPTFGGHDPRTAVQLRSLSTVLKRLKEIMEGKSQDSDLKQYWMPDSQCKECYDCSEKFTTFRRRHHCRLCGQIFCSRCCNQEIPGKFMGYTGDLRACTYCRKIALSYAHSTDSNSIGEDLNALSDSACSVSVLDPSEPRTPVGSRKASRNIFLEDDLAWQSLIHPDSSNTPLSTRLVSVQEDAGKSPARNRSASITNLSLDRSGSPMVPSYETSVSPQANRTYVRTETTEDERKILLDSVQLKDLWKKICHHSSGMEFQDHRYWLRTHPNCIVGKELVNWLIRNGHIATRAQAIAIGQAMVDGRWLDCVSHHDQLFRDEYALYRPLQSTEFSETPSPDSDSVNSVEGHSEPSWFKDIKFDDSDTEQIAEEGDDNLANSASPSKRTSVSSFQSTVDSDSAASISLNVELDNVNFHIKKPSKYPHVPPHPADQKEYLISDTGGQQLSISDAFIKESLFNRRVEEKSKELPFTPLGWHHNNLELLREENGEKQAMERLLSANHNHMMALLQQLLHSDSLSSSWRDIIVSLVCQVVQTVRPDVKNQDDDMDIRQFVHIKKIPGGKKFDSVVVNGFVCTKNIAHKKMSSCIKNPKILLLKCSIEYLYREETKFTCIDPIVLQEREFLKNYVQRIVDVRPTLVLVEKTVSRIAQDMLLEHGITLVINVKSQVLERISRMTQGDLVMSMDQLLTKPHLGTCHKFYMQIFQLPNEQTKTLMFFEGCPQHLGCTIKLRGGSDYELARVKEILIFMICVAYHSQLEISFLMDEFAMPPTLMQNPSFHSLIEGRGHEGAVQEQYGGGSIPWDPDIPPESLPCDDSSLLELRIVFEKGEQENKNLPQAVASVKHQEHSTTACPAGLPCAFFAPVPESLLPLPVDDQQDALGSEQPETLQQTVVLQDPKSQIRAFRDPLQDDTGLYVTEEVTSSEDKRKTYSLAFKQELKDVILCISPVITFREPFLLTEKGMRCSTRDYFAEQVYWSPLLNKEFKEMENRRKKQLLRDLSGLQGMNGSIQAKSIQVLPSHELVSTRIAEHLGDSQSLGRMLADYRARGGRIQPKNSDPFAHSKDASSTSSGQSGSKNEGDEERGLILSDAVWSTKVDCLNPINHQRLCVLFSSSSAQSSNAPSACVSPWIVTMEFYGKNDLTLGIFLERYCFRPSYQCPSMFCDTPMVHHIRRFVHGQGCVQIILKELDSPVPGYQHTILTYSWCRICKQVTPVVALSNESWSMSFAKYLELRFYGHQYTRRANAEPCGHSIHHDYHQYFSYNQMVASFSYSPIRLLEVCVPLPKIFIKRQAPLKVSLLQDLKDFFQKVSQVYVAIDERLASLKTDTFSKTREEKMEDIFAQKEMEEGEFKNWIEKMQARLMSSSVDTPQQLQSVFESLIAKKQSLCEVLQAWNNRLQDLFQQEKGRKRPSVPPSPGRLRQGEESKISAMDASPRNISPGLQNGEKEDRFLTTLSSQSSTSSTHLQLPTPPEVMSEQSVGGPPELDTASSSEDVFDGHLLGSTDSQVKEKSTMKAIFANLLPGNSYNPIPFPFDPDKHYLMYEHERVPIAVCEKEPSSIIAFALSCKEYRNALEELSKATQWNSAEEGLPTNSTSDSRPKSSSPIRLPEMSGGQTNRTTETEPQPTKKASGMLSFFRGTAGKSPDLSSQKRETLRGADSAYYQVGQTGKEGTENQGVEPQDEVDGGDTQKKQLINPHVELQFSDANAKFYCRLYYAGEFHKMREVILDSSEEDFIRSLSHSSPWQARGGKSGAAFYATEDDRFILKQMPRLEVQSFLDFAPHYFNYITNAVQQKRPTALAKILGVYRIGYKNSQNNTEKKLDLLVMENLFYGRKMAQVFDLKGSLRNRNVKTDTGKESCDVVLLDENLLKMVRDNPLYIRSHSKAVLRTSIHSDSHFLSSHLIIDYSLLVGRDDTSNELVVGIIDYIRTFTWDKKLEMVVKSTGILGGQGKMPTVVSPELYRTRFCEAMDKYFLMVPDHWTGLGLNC
Sequence of Tyrosine-protein kinase HCK (Homo sapiens) (P08631 2-526 limits assumed): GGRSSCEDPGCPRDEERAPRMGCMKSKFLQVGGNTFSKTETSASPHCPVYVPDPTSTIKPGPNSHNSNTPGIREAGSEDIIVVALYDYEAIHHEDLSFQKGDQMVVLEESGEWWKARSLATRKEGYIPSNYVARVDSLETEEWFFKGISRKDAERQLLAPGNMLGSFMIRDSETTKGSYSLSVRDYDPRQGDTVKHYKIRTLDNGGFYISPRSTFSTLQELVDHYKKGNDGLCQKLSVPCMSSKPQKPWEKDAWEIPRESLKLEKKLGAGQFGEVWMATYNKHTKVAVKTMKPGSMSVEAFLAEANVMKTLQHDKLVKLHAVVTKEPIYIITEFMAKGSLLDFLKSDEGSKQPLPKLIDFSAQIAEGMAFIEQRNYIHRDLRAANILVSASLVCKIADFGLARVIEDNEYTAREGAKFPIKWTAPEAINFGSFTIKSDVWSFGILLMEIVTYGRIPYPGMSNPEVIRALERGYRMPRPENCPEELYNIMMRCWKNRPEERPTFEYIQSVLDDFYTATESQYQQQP
Sequence of Mast/stem cell growth factor receptor Kit (Homo sapiens), P10721 [A829P] (P10721 whole entry A829P, the tested form may be a part): as the sequence (P10721 whole entry L576P, the tested form may be a part) above, with P576L, A829P counted along it

`COCCN[C@H]1CC[C@H](Nc2cc(-c3csc(NCC4(C#N)CCOCC4)n3)c(Cl)cn2)CC1`: the Activity in data set [1] turned out to be 85%; in data set [2] it was 88%; in [3], 95%; in data set [5] it was 100%; in [6] it was 15%; in [7], 1.8%. For the same molecule, the Activity in data set [8] amounted to 85%; in data set [9], 100%; in [10], 100%; in [11], 88%; in [12], 100%; in [13], 68%. Also, the Activity in data set [14] amounted to 94%; in [15], 90%; in data set [16], 23%; in data set [17], 97%; in [18], 95%; in data set [19], 95%. The Ratio IC50 in the data set filed under Homo sapiens was > 1000. In addition, the peak concentration (Cmax) (usually the peak of the concentration-time curve) in [4] came to 414 ng/mL. Moreover, at CDK9/cyclin T1, the concentration for half-maximal inhibition (IC50) – broadly, the midpoint of a concentration-inhibition curve – came to 1 nM.

These data come from ChEMBL document CHEMBL4261600 (Eur J Med Chem, 2018).
